The values that follow come from ChEMBL document CHEMBL1811843, “Analogue-based design, synthesis and molecular docking analysis of 2,3-diaryl quinazolinones as non-ulcerogenic anti-inflammatory agents” (Bioorg Med Chem, 2011).

The species entered for data set [1] is Rattus norvegicus. Description: animal or person. The conditions noted are these: po, 3 h, read-out: INH.
The species entered for data set [2] is Rattus norvegicus. Description: animal or person. The conditions noted are these: po, 4.5 h, read-out: INH.
The species entered for data set [3] is Rattus norvegicus. Description: animal or person. The following applies: po, 6 h, read-out: INH.
Data set [4] concerns Rattus norvegicus. Description: Toxicity in albino Wistar rat assessed as ulcerogenic activity measuring gastric ulcer lesion index at 10 mg/kg, po once daily for four consecutive days. Type of data set: organism-based, Stomach. Details: dose 10 mg/kg, route oral. The following applies: in vivo. In outline:
(§1)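 Wistar albino rats (150–200 g, either sex, fasted) were randomized into groups of 10 and dosed orally once daily for four days alongside a vehicle control group. Rats were killed under deep ether anaesthesia and stomachs removed, opened along the greater curvature, and examined under a dissecting microscope for lesions or bleeding. Ulcer lesion index is given in cm.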

The species named for data set [5] is Rattus norvegicus. Description: animal or person. The conditions noted are these: po, 1.5 h, read-out: INH.
In data set [6] the test system is Rattus norvegicus. Description: Toxicity in albino Wistar rat assessed as ulcerogenic activity measuring gastric ulcer lesion index at 50 mg/kg, po once daily for four consecutive days. Type of data set: organism-based, Stomach. Further details: dose 50 mg/kg, route oral. The following applies: in vivo. In outline: as §1
The test system of data set [7] is Rattus norvegicus. Description: Antiinflammatory activity in rat assessed as inhibition of carrageenan-induced paw edema at 50 mg/kg, po measured after 90 min by Plethysmograph. The following applies: 1.5 h. Type of data set: functional. In outline:
(§2)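 Rats randomly grouped, six per group, housed at 25 °C with a 12 h light/dark cycle and acclimatized one week. Test compounds given orally at 50 mg/kg with CMC-Na as vehicle, and indomethacin 10 mg/kg as standard. Edema induced by 0.1 ml carrageenan solution injected into the hind paw. Paw volume measured by mercury-displacement plethysmograph before and 90, 180, 270 and 360 min after injection. % edema inhibition calculated from test and control paw volumes before and after carrageenan. Results given as mean ± SEM.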

For data set [8], the target named is T1, Prostaglandin G/H synthase 1 (Ovis aries) (UniProt P05979).
T1 sequence (whole entry): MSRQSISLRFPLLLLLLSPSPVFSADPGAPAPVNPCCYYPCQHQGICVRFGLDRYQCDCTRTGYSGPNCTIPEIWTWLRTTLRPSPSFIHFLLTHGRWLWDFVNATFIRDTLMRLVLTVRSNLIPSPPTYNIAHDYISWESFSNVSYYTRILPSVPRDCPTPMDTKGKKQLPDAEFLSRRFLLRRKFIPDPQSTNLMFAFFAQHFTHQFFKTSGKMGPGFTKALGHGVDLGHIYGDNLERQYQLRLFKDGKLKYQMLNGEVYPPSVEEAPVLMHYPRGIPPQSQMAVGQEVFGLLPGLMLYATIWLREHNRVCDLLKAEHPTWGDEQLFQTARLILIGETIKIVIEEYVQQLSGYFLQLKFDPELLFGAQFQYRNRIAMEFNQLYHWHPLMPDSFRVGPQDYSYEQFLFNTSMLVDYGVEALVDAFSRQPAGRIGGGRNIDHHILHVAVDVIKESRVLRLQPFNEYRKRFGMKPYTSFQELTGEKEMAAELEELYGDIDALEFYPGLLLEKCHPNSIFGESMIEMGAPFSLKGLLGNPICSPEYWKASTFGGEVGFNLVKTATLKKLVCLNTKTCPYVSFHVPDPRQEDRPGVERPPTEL
Description: Inhibition of sheep COX-1 at 20 uM by cayman colorimetric assay. An outline of the steps:
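Ovine COX-1 activity measured with a commercial ovine COX-1/COX-2 inhibitor screening kit, with calculations done per the kit guidelines. Each value is the mean of two determinations.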

In data set [9] the test system is Rattus norvegicus. Description: Antiinflammatory activity in rat assessed as inhibition of carrageenan-induced paw edema at 50 mg/kg, po measured after 360 min by Plethysmograph. Type of data set: functional. The following applies: 6 h. An outline of the steps: as §2
In general terms: Carrageenan injected into the paw causes an acute inflammation.

Data set [10] concerns Rattus norvegicus. Description: Antiinflammatory activity in rat assessed as inhibition of carrageenan-induced paw edema at 50 mg/kg, po measured after 180 min by Plethysmograph. The data set is classed as functional. The following applies: 3 h. In outline: as §2
The species named for another data set is Ovis aries. Description: Selectivity ratio of inhibition for sheep COX-1 to inhibition for sheep COX-2 at 20 uM.
The test system of data set [11] is Rattus norvegicus. Description: Antiinflammatory activity in rat assessed as inhibition of carrageenan-induced paw edema at 50 mg/kg, po measured after 270 min by Plethysmograph. The data set is classed as functional. The conditions noted are these: 4.5 h. An outline of the steps: as §2
Data set [12] has as its system Rattus norvegicus. Description: Toxicity in albino Wistar rat assessed as ulcerogenic activity measuring gastric ulcer lesion index at 100 mg/kg, po once daily for four consecutive days. Type of data set: organism-based, Stomach. Details: dose 100 mg/kg, route oral. The following applies: in vivo. An outline of the steps:
as §1

Turning to `COc1ccc2c(c1)c(CC(=O)O)c(C)n2C(=O)c1ccc(Cl)cc1` [INDOMETHACIN], the inhibition in vivo at 10 mg/kg in the data set listed under Rattus norvegicus [1] was determined as 58%; in the data set filed under Rattus norvegicus [2], 49%; in the data set filed under Rattus norvegicus [3] it was 13%; in the data set filed under Rattus norvegicus [5], 41%. For the same compound, the Activity is given as 1.42 cm in the data set with Rattus norvegicus [4] and 11.48 cm in the data set on Rattus norvegicus [6].
Usually inhibition stands for the relative decrease from the control value, in per cent. A low value points to a response near the control. On to `COc1ccc(-c2nc3ccc(Br)cc3c(=O)n2-c2ccc(S(C)(=O)=O)cc2)cc1`, for which the inhibition in vivo at 50 mg/kg worked out at 39% in the data set on Rattus norvegicus [7], 54% in the data set with Rattus norvegicus [9], 41% with Rattus norvegicus [10] and 49% in the data set with Rattus norvegicus [11]. For the same compound, in data set [8], the inhibition was determined as 7%. Further, the Selectivity ratio in the data set filed under Ovis aries was 0.106.
Consider `COc1ccc(-c2nc3cc(F)ccc3c(=O)n2-c2ccc(S(C)(=O)=O)cc2)cc1`, for which the inhibition in vivo at 50 mg/kg was determined as 31% in the data set with Rattus norvegicus [7], 39% in the data set with Rattus norvegicus [9], 34% in the data set with Rattus norvegicus [10] and 36% in the data set with Rattus norvegicus [11]. Further, the inhibition in [8] worked out at 29%. For the same compound, the Selectivity ratio in the data set listed under Ovis aries is 0.453.
As for `COc1ccc(-c2nc3ccc(Br)cc3c(=O)n2-c2ccc(SC)cc2)cc1`, the inhibition in vivo at 50 mg/kg with Rattus norvegicus [7] is 32%; in the data set with Rattus norvegicus [9], 42%; with Rattus norvegicus [10] it was 35%; in the data set on Rattus norvegicus [11], 39%.
Take `CSc1ccc(-n2c(-c3ccccc3)nc3cc(F)ccc3c2=O)cc1`: the inhibition in vivo at 50 mg/kg was found to be 29% with Rattus norvegicus [7], 40% in the data set on Rattus norvegicus [9], 36% in the data set on Rattus norvegicus [10] and 39% in the data set on Rattus norvegicus [11].
For `CSc1ccc(-n2c(-c3ccccc3)nc3cc(Cl)ccc3c2=O)cc1`, in that order: 31%, 39%, 32% and 34%.
With `COc1ccc(-c2nc3cc(F)ccc3c(=O)n2-c2ccc(SC)cc2)cc1`, the inhibition in vivo at 50 mg/kg in the data set on Rattus norvegicus [7] amounted to 31%; in the data set with Rattus norvegicus [9] it was 40%; in the data set on Rattus norvegicus [10] it was 34%; in the data set on Rattus norvegicus [11] it was 37%.
Regarding `COc1ccc(-c2nc3ccccc3c(=O)n2-c2ccc(SC)cc2)cc1`, the inhibition in vivo at 50 mg/kg in the data set on Rattus norvegicus [7] is 30%; in the data set with Rattus norvegicus [9], 40%; in the data set on Rattus norvegicus [10], 34%; in the data set with Rattus norvegicus [11], 38%. The compound further gave an inhibition in data set [8] of 30%. Further, the Selectivity ratio in the data set listed under Ovis aries was determined as 0.536.
Take `CS(=O)(=O)c1ccc(-n2c(-c3ccccc3)nc3ccccc3c2=O)cc1`: the inhibition in vivo at 50 mg/kg with Rattus norvegicus [7] is 30%; in the data set on Rattus norvegicus [9], 39%; with Rattus norvegicus [10], 33%; in the data set with Rattus norvegicus [11], 36%. Moreover, in data set [8], the inhibition came to 13%. In the data set listed under Ovis aries, the Selectivity ratio is 0.31.
For `CSc1ccc(-n2c(-c3ccccc3)nc3ccc(Br)cc3c2=O)cc1`, the inhibition in vivo at 50 mg/kg with Rattus norvegicus [7] was 30%; in the data set on Rattus norvegicus [9], 39%; with Rattus norvegicus [10], 33%; in the data set with Rattus norvegicus [11], 35%.
Take `COc1ccc(-c2nc3cc(Cl)ccc3c(=O)n2-c2ccc(SC)cc2)cc1`: the inhibition in vivo at 50 mg/kg in the data set with Rattus norvegicus [7] was 36%; with Rattus norvegicus [9], 47%; with Rattus norvegicus [10], 38%; in the data set on Rattus norvegicus [11] it was 43%.
As to `CS(=O)(=O)c1ccc(-n2c(-c3ccccc3)nc3ccc(Br)cc3c2=O)cc1`, the inhibition in vivo at 50 mg/kg with Rattus norvegicus [7] was determined as 38%; with Rattus norvegicus [9], 49%; in the data set with Rattus norvegicus [10], 40%; with Rattus norvegicus [11], 44%. Further, in the data set on Rattus norvegicus [12], the Activity amounted to 0 cm. The compound also registered an inhibition in data set [8] of 4%. The Selectivity ratio in the data set listed under Ovis aries was 0.04.
As for `COc1ccc(-c2nc3cc(Cl)ccc3c(=O)n2-c2ccc(S(C)(=O)=O)cc2)cc1`, the inhibition in vivo at 50 mg/kg in the data set with Rattus norvegicus [7] was determined as 37%; with Rattus norvegicus [9], 43%; with Rattus norvegicus [10], 38%; in the data set on Rattus norvegicus [11] it was 41%. Further, the inhibition in [8] amounted to 12%. Also, in the data set listed under Ovis aries, the Selectivity ratio stood at 0.167.
Turning to `CS(=O)(=O)c1ccc(-n2c(-c3ccccc3)nc3cc(Cl)ccc3c2=O)cc1`, the inhibition in vivo at 50 mg/kg stood at 32% with Rattus norvegicus [7], 45% in the data set with Rattus norvegicus [9], 37% with Rattus norvegicus [10] and 42% with Rattus norvegicus [11]. For the same compound, the Activity in the data set with Rattus norvegicus [12] is reported as 0 cm. For the same compound, in data set [8], the inhibition was found to be 0%.
Consider `CS(=O)(=O)c1ccc(-n2c(-c3ccccc3)nc3cc(F)ccc3c2=O)cc1`, for which the inhibition in vivo at 50 mg/kg in the data set on Rattus norvegicus [7] is 30%; with Rattus norvegicus [9], 41%; with Rattus norvegicus [10], 34%; in the data set on Rattus norvegicus [11], 39%. The compound also displayed an inhibition in data set [8] of 15%. Also, the Selectivity ratio in the data set filed under Ovis aries came to 0.238.
As for `CSc1ccc(-n2c(-c3ccccc3)nc3ccccc3c2=O)cc1`, the inhibition in vivo at 50 mg/kg with Rattus norvegicus [7] worked out at 29%; with Rattus norvegicus [9], 38%; in the data set on Rattus norvegicus [10], 32%; with Rattus norvegicus [11] it was 34%. Further, the inhibition in [8] was 12%. Also, the Selectivity ratio in the data set listed under Ovis aries was found to be 0.3.
Take `COc1ccc(-c2nc3ccccc3c(=O)n2-c2ccc(S(C)(=O)=O)cc2)cc1`: the inhibition in vivo at 50 mg/kg in the data set on Rattus norvegicus [7] turned out to be 35%; in the data set with Rattus norvegicus [9], 46%; with Rattus norvegicus [10], 38%; in the data set with Rattus norvegicus [11], 42%. The inhibition in data set [8] amounted to 24%. Besides, the Selectivity ratio in the data set listed under Ovis aries stood at 0.471.
